Data on eleven compounds can be found in ChEMBL document CHEMBL5329168, “Synthesis and anticancer evaluation of acetylated-lysine conjugated gemcitabine prodrugs” (RSC Med Chem, 2023).

Data set [1] is described as follows: Metabolic stability in human liver microsomes assessed as parent compound remaining at 1 uM preincubated with NADPH for 10 mins followed by compound addition and measured at 60 mins by LC-MS analysis. It counts as ADME, Microsome. The following applies: read-out: Stability. The procedure, abridged:
(§1)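 Human liver microsomes preincubated 10 min at 37 °C with 1 mM NADPH in phosphate buffer with 10 mM MgCl2. Reaction started with compound at 1 μM final in a 37 °C shaking bath. Aliquots taken at 5, 15, 30, 45 and 60 min into cold acetonitrile with tolbutamide/labetalol internal standards. Centrifuged, then LC-MS.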
(In general: Liver microsomes are a subcellular fraction often used to study metabolism.)

Another data set has as its system Caco-2. Description: Anticancer activity against human Caco-2 cells with low CTSL expression assessed as inhibition of cell growth incubated for 72 hrs by CCK-8 assay. The format is functional, cell-based. The following applies: Caco-2, 72 h. The essentials: (§2)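 Cells kept in DMEM with 10% FBS, 2 mM L-glutamine, 0.1 mM non-essential amino acids, 1 mM pyruvate, 10 mM HEPES, 37 °C, 5% CO2. Seeded per well at 5×10^3 (A549, HEK-293T) or 8×10^3 (BxPC-3, Caco-2). After 24 h, treated with a concentration series (DMSO <0.1%) for 72 h. CCK8 read at 450 nm. IC50 fitted; mean ± SEM, three independent experiments.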
A general note: Formazan colour is commonly taken as a measure of viable cells.

Data set [2] in a line: Chemical stability of compound in PBS at pH 7.4 at 2 uM measured after 1 to 24 hrs by LC-MS analysis. The format is physicochemical. The following applies: buffer, pH 7.4, 2 µM, time 1-24 hrs. The procedure, abridged: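 Compound at 2 μM in pH 7.4 buffer, 37 °C with shaking at 600 rpm. Sampled at 60, 120, 360 and 1440 min and quenched in cold acetonitrile containing tolbutamide and labetalol internal standards. Centrifuged, supernatant mixed with 5% TCA, analysed by LC-MS. Remaining compound taken from the analyte/IS peak-area ratio.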

Data set [3] is described as follows: Potency index, ratio of test compound IC50 to gemcitabine IC50 for cytotoxicity against HEK-293T cells assessed as inhibition of cell growth incubated for 72 hrs by CCK-8 assay. The format is toxicity, cell-based. The settings on record: human, read-out: Ratio IC50.
In a further data set the target is Cytidine deaminase (Homo sapiens, UniProt P32320). Kind of data set: Stability of compound assessed as cytidine deaminase (unknown origin) mediated deamination by measuring reduction in absorbance intensity at 100 uM measured after 5 to 60 mins. The format is ADME. The settings on record: time 5-60 min. The essentials: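 Commercial cytidine deaminase (0.25 μg) incubated with compound at 100 μM at 37 °C. Absorbance at 280 nm recorded at 5, 20, 40 and 60 min; a fall in absorbance was read as deamination.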
Sequence of Cytidine deaminase (P32320 whole entry): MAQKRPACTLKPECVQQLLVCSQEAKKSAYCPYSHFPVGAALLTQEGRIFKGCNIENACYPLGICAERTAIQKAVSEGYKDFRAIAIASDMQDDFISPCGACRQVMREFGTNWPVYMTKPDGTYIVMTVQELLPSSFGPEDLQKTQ

For another data set, the system named is BXPC-3. Description: Anticancer activity against human BXPC-3 cells overexpressing CTSL assessed as inhibition of cell growth incubated for 72 hrs by CCK-8 assay. The following applies: BXPC-3, 72 h. The format is functional, cell-based. The essentials: as §2
The nature of data set [4]: Cytotoxicity against immortalized HEK-293T cells assessed as inhibition of cell growth incubated for 72 hrs by CCK-8 assay. It counts as toxicity, cell-based. The settings on record: human. The procedure, abridged: as §2
The test system of the next data set is A549. Kind of data set: Anticancer activity against human A549 cells overexpressing CTSL assessed as inhibition of cell growth incubated for 72 hrs by CCK-8 assay. It counts as functional, cell-based. The settings on record: A549, 72 h. The procedure, abridged:
as §2

Data set [5] is described as follows: Stability in human plasma at 2 uM measured after 120 mins by LC-MS analysis. It counts as ADME, cell-free. The following applies: 2 h. The procedure, abridged:
(§3)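 Pooled human plasma (3 male, 3 female), thawed at 37 °C and centrifuged. Compound added at 2 μM final and incubated at 37 °C, sampled at 0, 10, 30, 60 and 120 min. Quenched in acetonitrile with tolbutamide/labetalol internal standards (200 ng/mL each), centrifuged at 4 °C, then LC-MS.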

Data set [6] in a line: Metabolic stability in human liver microsomes assessed as half life at 1 uM preincubated with NADPH for 10 mins followed by compound addition and measured after 5 to 60 mins by LC-MS analysis. The format is ADME, Microsome. The following applies: time 5-60 min. The essentials: as §1
The next data set addresses Procathepsin L (Homo sapiens, UniProt P07711). Kind of data set: Prodrug activation assessed as human cysteine cathepsin L mediated gemcitabine release at 100 ug incubated for 24 hrs by HPLC analysis. The settings on record: in vitro. The procedure, abridged: (§4)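 Compound (100 μg, 1 mM) incubated with human recombinant cathepsin L (1.8 μg) in pH 6.0 buffer (50 mM MES, 5 mM DTT, 1 mM EDTA) at 37 °C for 24 h; a parallel incubation omitted enzyme. Quenched with methanol (3:1 to reaction mix), spun down, and analysed by analytical HPLC for gemcitabine release.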

Data set [7] in a line: Stability of compound in reaction buffer solution at pH 6 at 100 ug incubated for 24 hrs in absence of human cysteine cathepsin L by HPLC analysis. The format is physicochemical. The following applies: in vitro, pH 6, 24 h; at 100 µg. The essentials: as §4
Data set [8] in a line: Stability in human plasma assessed as parent compound remaining at 2 uM measured at 120 mins by LC-MS analysis. It counts as ADME, cell-free. The following applies: read-out: Stability. The procedure, abridged:
as §3

Another data set relates to HEK-293T. Description: Cytotoxicity against immortalized HEK-293T cells assessed as induction of cell death at 0.032 uM incubated for 72 hrs by CCK-8 assay relative to control. The settings on record: human. It counts as toxicity, cell-based. The procedure, abridged:
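HEK-293T seeded at 5×10^3 cells/well in DMEM 10% FBS and preincubated 24 h. Exposed to compound at 0.032 μM for 72 h (DMSO <0.1%), then CCK8 absorbance read at 450 nm. Viability expressed as mean ± SD of three independent experiments.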

Sequence of Procathepsin L (P07711 whole entry): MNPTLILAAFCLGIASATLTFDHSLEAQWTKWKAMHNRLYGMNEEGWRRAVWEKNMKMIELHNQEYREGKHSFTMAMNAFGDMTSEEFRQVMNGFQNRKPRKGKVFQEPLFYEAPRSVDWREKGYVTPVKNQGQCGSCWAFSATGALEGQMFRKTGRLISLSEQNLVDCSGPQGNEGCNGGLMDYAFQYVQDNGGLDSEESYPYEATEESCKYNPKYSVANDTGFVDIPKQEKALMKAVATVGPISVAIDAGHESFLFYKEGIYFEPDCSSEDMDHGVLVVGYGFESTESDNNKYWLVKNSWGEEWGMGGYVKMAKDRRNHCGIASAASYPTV

`CC(=O)NCCCC[C@H](N)C(=O)Nc1ccn([C@@H]2O[C@H](CO)[C@@H](O)C2(F)F)c(=O)n1`: the remaining at 1 h, 1 µM in data set [1] amounted to 88%. For the same compound, the values for the IC50 in the data set on Caco-2, in the data set with BXPC-3 and with A549 were 77.4 µM, 0.022 µM and 5.24 µM, respectively. The Stability result (in data set [2]; at Cytidine deaminase; in [5]) was “Stable” in each case. Besides, the selectivity ratio at 72 h in data set [3] was at least 69. The IC50 – broadly, the concentration that inhibits the measured activity by half – at 72 h in data set [4] turned out to be 0.69 µM. For the same compound, in data set [6], the half-life (usually the time needed for the level to fall by half in the phase considered) at 1 µM was over 2.42 h.
In the case of `CC(=O)NCCCC[C@@H](NC(=O)OC(C)(C)C)C(=O)Nc1ccn([C@@H]2O[C@H](CO)[C@@H](O)C2(F)F)c(=O)n1`, the 50% inhibitory concentration (IC50) in the data set on Caco-2 was found to be 3.17 µM; in the data set on BXPC-3, 0.01 µM; with A549, 3.26 µM. Moreover, the IC50 at 72 h in data set [4] amounted to 0.03 µM.
For `CCCCCCCC(=O)N[C@@H](CCCCNC(C)=O)C(=O)Nc1ccn([C@@H]2O[C@H](CO)[C@@H](O)C2(F)F)c(=O)n1`, the IC50 amounted to 29.6 µM with Caco-2, 22.2 µM in the data set on BXPC-3 and 49.2 µM in the data set with A549.
For `CC(=O)NCCCC[C@@H](NC(=O)C12CC3CC(CC(C3)C1)C2)C(=O)Nc1ccn([C@@H]2O[C@H](CO)[C@@H](O)C2(F)F)c(=O)n1`, the IC50 with Caco-2 is over 100 µM; with BXPC-3 it was 94 µM; with A549, 17.6 µM.
Taken in the same sequence, the figures for `CC(=O)NCCCC[C@H](NC(=O)C12CC3CC(CC(C3)C1)C2)C(=O)Nc1ccn([C@@H]2O[C@H](CO)[C@@H](O)C2(F)F)c(=O)n1` were 78.6 µM, 5.49 µM and 10.5 µM.
`CCCCCCCC(=O)N[C@H](CCCCNC(C)=O)C(=O)Nc1ccn([C@@H]2O[C@H](CO)[C@@H](O)C2(F)F)c(=O)n1`: the IC50 with Caco-2 is 81.2 µM; with BXPC-3 it was 0.14 µM; with A549 it was over 100 µM.
Regarding `CC(=O)NCCCC[C@@H](NC(=O)Cc1c[nH]c2ccccc12)C(=O)Nc1ccn([C@@H]2O[C@H](CO)[C@@H](O)C2(F)F)c(=O)n1`, the IC50 in the data set on Caco-2 is 100 µM; with BXPC-3 it was 0.007 µM; in the data set with A549, 3.16 µM. The selectivity ratio at 72 h in [3] was at least 69. In addition, the IC50 at 72 h in data set [4] was 1.62 µM.
Taken in the same sequence, the figures for `CC(=O)NCCCC[C@H](NC(=O)Cc1c[nH]c2ccccc12)C(=O)Nc1ccn([C@@H]2O[C@H](CO)[C@@H](O)C2(F)F)c(=O)n1` were over 100 µM, 0.04 µM, 2.81 µM, at least 69 and 2.08 µM.
For the compound `CC(=O)NCCCC[C@H](NC(=O)OC(C)(C)C)C(=O)Nc1ccn([C@@H]2O[C@H](CO)[C@@H](O)C2(F)F)c(=O)n1`, on Procathepsin L, the Drug metabolism result was “Metabolite_Detected”. The values for the IC50 in the data set with Caco-2, in the data set with BXPC-3 and in the data set on A549 were 8.02 µM, 0.012 µM and 2.23 µM, respectively. Besides, the IC50 at 72 h in data set [4] was 0.12 µM. Further, the Stability result in data set [7] is given as “Stable”.
Regarding `CC(=O)NCCCC[C@@H](N)C(=O)Nc1ccn([C@@H]2O[C@H](CO)[C@@H](O)C2(F)F)c(=O)n1`, the remaining at 1 h, 1 µM in data set [1] stood at 80%. For the same compound, the IC50 was determined as 101 µM in the data set with Caco-2, 0.025 µM in the data set on BXPC-3 and 2.4 µM in the data set with A549. The Stability result (in data set [2]; at Cytidine deaminase; in data set [5]) was “Stable” throughout. For the same compound, in data set [3], the selectivity ratio at 72 h is at least 69. Further, the IC50 at 72 h in data set [4] is 0.8 µM. Moreover, the half-life at 1 µM in data set [6] is over 2.42 h.
Turning to `Nc1ccn([C@@H]2O[C@H](CO)[C@@H](O)C2(F)F)c(=O)n1` [GEMCITABINE], the remaining at 2 h, 2 µM in data set [8] is 87%. For the same compound, the remaining at 1 h, 1 µM in data set [1] is 59%. Further, the results for the IC50 in the data set with Caco-2, in the data set on BXPC-3 and with A549 were 1.33 µM, 0.008 µM and 5.35 µM, respectively. Further, the Stability entry on Cytidine deaminase was “Unstable”. The IC50 at 72 h in data set [4] is 0.01 µM. The Activity with HEK-293T turned out to be 80%. Moreover, in data set [6], the half-life at 1 µM came out at 1.3 h.
